First the molecules themselves.
B1: tRNA (parent)
chain: GUUCCGUUGGCGUAAUGGUAACGCGUCUCCCUCCUAAGGAGAAGACUGCGGGUUCGAGUCCCGUACGGAACG

Fewer inactive variants are shown than the library holds.

Variants of B1 are the subject of the series. The series is described as follows: yeast fitness relative to wild type (ratio to wild type); higher = fitter; tRNA-Arg(CCU), competitive growth, 37 C, YPD. The method, boiled down: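 Variants of the tRNA-Arg(CCU) gene, chemically synthesised with a 3% per-site mutation rate at 69 sites, were placed at the native genomic locus in Saccharomyces cerevisiae. The pooled strains were competed in YPD at 37°C for 24 hours in six parallel replicates. Gene amplicons from the start population and from each end population were read by 100-nucleotide paired-end sequencing. Darwinian fitness relative to wild type came from changes in genotype frequencies; genotypes needed ≥ 100 starting reads, and estimates < 0.5 were set to 0.5.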
As for C5G A15U, the yeast fitness turned out to be 0.747.

As to C5G A15C, the yeast fitness was 0.626.

As to C5G C30A A36G A45C A69U, the yeast fitness was at most 0.5.

For C5G A42G U64G, the yeast fitness was 0.637.

With C5G A42G U64C, the yeast fitness was 0.72.

With C5G C30A C31A C49U C55G, the yeast fitness was found to be 0.544.

Turning to C5G A21G C31G A36C A57G C62U, the yeast fitness stood at 0.586.

Regarding C5G C27A C49A, the yeast fitness was at most 0.5.

For the variant C5G C11G C27G G48A, the yeast fitness is 0.524.

For C5G C11G A42C C49U, the yeast fitness is at most 0.5.

For C5G C11A A20G U28C C33U A70C, the yeast fitness was at most 0.5.

C5G A15G A21G G25C C33U: the yeast fitness is at most 0.5.

With C5G A15G C61U, the yeast fitness was 0.539.

For the variant C5A U16C A21C C33U A40G A43U U54G C62G, the yeast fitness is at most 0.5.

Consider C5G A20G C46U, for which the yeast fitness came to 0.638.

As to C5A U26C, the yeast fitness turned out to be 0.954.

Regarding C5G A20U A37G U64A, the yeast fitness came to 0.577.

C5G A40U A42G U53A U54A: the yeast fitness is at most 0.5.

On to C5G C29U A37U G38C, for which the yeast fitness is at most 0.5.

C5G A15U C61U: the yeast fitness was at most 0.5.

In the case of C5G A14U A20C A45G, the yeast fitness was at most 0.5.

For C5G A14U A37U A45C C62U, the yeast fitness is at most 0.5.

Take C5G C29U A37G A65G: the yeast fitness is at most 0.5.

With C5G A20C G23A U54A, the yeast fitness was at most 0.5.

As to C5A U19C C34G C55A U64G A69C, the yeast fitness stood at 0.598.

Take C5G A20C U28C C29A A36U A40U C49G G63C A70U: the yeast fitness was found to be 0.579.

As to C5G A15U C49U A57U C61A, the yeast fitness worked out at 0.663.

With C5G A21G G41A G67A, the yeast fitness was at most 0.5.

On to C5A U26A A42C, for which the yeast fitness was at most 0.5.

On to C5A U26C G41C A43U A57G, for which the yeast fitness is at most 0.5.

Regarding C5G A42U G68A, the yeast fitness stood at 0.582.

For C5A U16A C22G C30A, the yeast fitness is at most 0.5.

In the case of C5G C29U G44C, the yeast fitness was at most 0.5.

As for C5G C11G A21C G67C, the yeast fitness was at most 0.5.

Take C5G A37G C46G: the yeast fitness came out at 0.598.

Turning to C5G C24U A43U C55U G68C, the yeast fitness is at most 0.5.

As to C5G C11A A14G G25C C29G G56C A57C, the yeast fitness is at most 0.5.

In the case of C5G A65U G67C, the yeast fitness amounted to 0.569.

With C5A U13G C24G C31A C62U C66U, the yeast fitness was at most 0.5.

Take C5G C31U U32C: the yeast fitness was found to be 0.659.

As to C5G A15U G56A A70G, the yeast fitness was at most 0.5.

C5G A20U G51C C61G A65U A70C: the yeast fitness was 0.565.

With C5G A45U C62U, the yeast fitness was determined as 0.725.

Take C5G C22G A36C: the yeast fitness is at most 0.5.

With C5G C22A G25A A37U, the yeast fitness was found to be 0.596.

With C5G A15U G50A A69U, the yeast fitness was at most 0.5.

For C5G A14G G17A U32C G56C C60G, the yeast fitness turned out to be 0.554.

For C5G C29A C31A, the yeast fitness was 0.714.

Turning to C5A U28C, the yeast fitness is 0.784.

As for C5G C30G G38C G56C, the yeast fitness is 0.621.

Regarding C5G A20C C24U, the yeast fitness is at most 0.5.

With C5G C24G G50A C60U A69U, the yeast fitness is at most 0.5.

As to C5A U13G U32A A42U G52A U54A A69C, the yeast fitness was at most 0.5.

C5G A14U C30A C62A: the yeast fitness is at most 0.5.

For the variant C5G A42C U54G, the yeast fitness was at most 0.5.

Turning to C5A U26C C27U, the yeast fitness came to 0.687.

On to C5G C11A C46G, for which the yeast fitness was 0.639.

Consider C5A U53G C60A, for which the yeast fitness is at most 0.5.

Consider C5G A20G G58C, for which the yeast fitness amounted to 0.648.

Regarding C5G C27U C34A G51A, the yeast fitness is at most 0.5.

For C5G A14C A20G C29A C31G U54A, the yeast fitness was at most 0.5.

For the variant C5G C27G U32C C33U G56A A69U, the yeast fitness was at most 0.5.

Regarding C5G A21U G23A C29A A37U A57G C61U, the yeast fitness amounted to 0.541.

As for C5G A15G U54A C55G, the yeast fitness is at most 0.5.

C5G A21G U26C C49A U54C A65G: the yeast fitness was at most 0.5.

As to C5G C22A C31U G50U C60U, the yeast fitness is at most 0.5.

Turning to C5G C29A C30U U35A C55G G56C, the yeast fitness is at most 0.5.

C5A U35G C60U C62G A70G: the yeast fitness was at most 0.5.

Turning to C5G C27U G51A, the yeast fitness is at most 0.5.

For the variant C5G A42C C60A, the yeast fitness is at most 0.5.

In the case of C5A U32C A36C G51A, the yeast fitness stood at 0.59.

Consider C5A U19C, for which the yeast fitness was found to be 1.08.

On to C5G C30G G67A A70U, for which the yeast fitness was at most 0.5.

Turning to C5G A21U, the yeast fitness came to 0.731.

Regarding C5A U16C C22U G63A, the yeast fitness was 0.553.

Regarding C5A U47C, the yeast fitness came to 0.85.

For C5A U13G C24G C31A C62G U64A, the yeast fitness was at most 0.5.

With C5G C30U U32A C49G, the yeast fitness was at most 0.5.

On to C5G A65G A69U, for which the yeast fitness stood at 0.71.

Take C5G C24U C46A G68U: the yeast fitness was at most 0.5.

As to C5A U19C G50A C55A C66A, the yeast fitness was at most 0.5.

Consider C5G A43G A69C, for which the yeast fitness is 0.615.

With C5A U35C, the yeast fitness is 0.869.

In the case of C5A U35G A42C A69C, the yeast fitness was 0.588.

The values are drawn from the RNAGym collection of RNA variant scans (doi:10.1126/science.aae0568).
